ChEMBL document CHEMBL5653631, “A Potent and Selective ULK1 Inhibitor Suppresses Autophagy and Sensitizes Cancer Cells to Nutrient Stress” (iScience, 2018)

Tests used:
[1] = target: T1, Serine/threonine-protein kinase ULK3 (Homo sapiens) (UniProt Q6PHR2); experiment: Inhibition of human recombinant ULK3 at 40 nM related to control ULK1
T1 sequence (whole entry): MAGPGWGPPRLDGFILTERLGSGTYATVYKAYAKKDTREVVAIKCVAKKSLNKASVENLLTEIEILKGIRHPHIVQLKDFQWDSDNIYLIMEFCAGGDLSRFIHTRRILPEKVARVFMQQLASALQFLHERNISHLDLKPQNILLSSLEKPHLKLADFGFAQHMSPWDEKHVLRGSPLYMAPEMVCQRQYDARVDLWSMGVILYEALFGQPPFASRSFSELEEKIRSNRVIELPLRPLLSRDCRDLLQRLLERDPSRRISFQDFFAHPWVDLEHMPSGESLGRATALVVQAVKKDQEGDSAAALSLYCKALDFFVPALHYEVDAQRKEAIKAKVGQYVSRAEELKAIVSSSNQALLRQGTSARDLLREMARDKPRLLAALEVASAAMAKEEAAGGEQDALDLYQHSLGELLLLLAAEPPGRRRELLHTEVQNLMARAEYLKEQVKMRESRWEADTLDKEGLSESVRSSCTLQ

[2] = target: Vascular endothelial growth factor receptor 2 (Homo sapiens) (UniProt P35968); experiment: Inhibition of human recombinant KDR at 40 nM in presence of ATP by radiometric assay relative to control
Sequence of Vascular endothelial growth factor receptor 2 (Homo sapiens) (P35968 whole entry): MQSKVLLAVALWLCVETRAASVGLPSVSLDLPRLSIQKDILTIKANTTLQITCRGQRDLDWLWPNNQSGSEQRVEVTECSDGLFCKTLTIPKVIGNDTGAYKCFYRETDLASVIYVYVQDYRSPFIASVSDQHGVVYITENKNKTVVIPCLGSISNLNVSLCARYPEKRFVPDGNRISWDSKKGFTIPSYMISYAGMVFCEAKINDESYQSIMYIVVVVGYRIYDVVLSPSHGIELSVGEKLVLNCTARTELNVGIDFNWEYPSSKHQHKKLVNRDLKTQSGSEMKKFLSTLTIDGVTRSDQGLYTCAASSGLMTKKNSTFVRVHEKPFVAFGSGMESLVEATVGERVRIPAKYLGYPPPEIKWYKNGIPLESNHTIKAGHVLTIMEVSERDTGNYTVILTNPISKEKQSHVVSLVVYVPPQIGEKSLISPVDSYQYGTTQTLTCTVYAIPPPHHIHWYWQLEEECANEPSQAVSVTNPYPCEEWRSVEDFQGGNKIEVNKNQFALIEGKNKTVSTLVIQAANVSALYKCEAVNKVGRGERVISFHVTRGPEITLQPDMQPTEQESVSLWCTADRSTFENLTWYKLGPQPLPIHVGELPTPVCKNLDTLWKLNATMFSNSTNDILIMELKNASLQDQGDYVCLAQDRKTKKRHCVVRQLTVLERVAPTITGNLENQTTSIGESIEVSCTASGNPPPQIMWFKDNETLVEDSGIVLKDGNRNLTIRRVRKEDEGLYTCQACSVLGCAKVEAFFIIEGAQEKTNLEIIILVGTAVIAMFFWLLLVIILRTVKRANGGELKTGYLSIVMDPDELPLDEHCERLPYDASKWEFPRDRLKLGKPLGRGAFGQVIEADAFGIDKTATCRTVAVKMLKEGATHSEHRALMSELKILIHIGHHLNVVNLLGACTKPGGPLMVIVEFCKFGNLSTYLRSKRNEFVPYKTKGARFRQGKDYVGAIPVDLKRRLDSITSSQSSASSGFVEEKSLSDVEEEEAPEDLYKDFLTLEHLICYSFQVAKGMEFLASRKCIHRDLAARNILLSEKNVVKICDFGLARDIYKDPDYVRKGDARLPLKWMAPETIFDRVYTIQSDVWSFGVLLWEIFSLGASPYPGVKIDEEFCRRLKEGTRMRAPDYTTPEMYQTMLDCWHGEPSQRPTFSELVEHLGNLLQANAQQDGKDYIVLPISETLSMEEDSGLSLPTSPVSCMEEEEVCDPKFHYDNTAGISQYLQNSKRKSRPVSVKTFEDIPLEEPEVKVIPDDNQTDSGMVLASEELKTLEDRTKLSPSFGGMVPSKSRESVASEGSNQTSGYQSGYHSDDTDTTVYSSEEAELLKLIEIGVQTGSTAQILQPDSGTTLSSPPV

[3] = target: Fibroblast growth factor receptor 3 (Homo sapiens) (UniProt P22607); experiment: Inhibition of human recombinant FGFR3 at 40 nM in presence of ATP by radiometric assay relative to control
Sequence of Fibroblast growth factor receptor 3 (Homo sapiens) (P22607 23-806 limits assumed): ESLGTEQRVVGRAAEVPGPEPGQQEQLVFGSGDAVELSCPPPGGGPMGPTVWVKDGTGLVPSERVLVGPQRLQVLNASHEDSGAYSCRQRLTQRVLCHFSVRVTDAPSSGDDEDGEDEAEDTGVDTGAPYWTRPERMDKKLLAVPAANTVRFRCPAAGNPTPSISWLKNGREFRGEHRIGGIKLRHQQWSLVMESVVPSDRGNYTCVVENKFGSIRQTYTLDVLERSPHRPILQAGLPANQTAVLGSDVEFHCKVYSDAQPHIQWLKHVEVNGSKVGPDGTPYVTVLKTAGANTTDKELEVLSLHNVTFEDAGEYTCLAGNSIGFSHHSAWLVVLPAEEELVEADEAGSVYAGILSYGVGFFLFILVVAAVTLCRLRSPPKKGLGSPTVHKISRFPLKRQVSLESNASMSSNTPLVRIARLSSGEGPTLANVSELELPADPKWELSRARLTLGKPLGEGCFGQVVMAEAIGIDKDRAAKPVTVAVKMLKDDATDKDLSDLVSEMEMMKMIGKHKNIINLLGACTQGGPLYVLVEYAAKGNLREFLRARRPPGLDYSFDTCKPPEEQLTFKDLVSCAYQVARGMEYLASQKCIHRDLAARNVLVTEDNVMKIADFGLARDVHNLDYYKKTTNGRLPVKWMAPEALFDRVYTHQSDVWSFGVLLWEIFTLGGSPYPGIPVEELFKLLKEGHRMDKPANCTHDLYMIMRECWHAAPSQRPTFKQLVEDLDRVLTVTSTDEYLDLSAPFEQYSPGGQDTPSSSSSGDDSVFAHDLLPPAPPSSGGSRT

[4] = target: T2, Myotonin-protein kinase (Homo sapiens) (UniProt Q09013); experiment: Inhibition of human recombinant DMPK1 at 40 nM related to control ULK1
T2 sequence (whole entry): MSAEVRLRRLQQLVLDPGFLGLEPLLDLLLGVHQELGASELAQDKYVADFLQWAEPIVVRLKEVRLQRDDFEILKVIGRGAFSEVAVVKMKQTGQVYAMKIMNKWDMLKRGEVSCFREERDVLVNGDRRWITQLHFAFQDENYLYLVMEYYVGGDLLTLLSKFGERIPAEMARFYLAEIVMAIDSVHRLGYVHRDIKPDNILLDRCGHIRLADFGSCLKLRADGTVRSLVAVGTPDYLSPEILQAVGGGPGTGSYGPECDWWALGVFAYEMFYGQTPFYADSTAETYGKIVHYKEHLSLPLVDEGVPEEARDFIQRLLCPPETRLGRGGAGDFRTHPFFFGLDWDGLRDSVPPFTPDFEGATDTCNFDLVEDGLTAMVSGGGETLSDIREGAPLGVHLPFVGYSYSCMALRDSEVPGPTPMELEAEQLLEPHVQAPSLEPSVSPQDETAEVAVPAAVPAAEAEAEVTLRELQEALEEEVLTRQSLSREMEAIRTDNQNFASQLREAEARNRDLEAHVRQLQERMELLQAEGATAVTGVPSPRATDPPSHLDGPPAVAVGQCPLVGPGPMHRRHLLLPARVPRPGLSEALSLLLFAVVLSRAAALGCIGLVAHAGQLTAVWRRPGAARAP

[5] = target: Receptor-type tyrosine-protein kinase FLT3 (Homo sapiens) (UniProt P36888); experiment: Inhibition of human recombinant FLT3 at 40 nM related to control ULK1
Sequence of Receptor-type tyrosine-protein kinase FLT3 (Homo sapiens) (P36888 whole entry): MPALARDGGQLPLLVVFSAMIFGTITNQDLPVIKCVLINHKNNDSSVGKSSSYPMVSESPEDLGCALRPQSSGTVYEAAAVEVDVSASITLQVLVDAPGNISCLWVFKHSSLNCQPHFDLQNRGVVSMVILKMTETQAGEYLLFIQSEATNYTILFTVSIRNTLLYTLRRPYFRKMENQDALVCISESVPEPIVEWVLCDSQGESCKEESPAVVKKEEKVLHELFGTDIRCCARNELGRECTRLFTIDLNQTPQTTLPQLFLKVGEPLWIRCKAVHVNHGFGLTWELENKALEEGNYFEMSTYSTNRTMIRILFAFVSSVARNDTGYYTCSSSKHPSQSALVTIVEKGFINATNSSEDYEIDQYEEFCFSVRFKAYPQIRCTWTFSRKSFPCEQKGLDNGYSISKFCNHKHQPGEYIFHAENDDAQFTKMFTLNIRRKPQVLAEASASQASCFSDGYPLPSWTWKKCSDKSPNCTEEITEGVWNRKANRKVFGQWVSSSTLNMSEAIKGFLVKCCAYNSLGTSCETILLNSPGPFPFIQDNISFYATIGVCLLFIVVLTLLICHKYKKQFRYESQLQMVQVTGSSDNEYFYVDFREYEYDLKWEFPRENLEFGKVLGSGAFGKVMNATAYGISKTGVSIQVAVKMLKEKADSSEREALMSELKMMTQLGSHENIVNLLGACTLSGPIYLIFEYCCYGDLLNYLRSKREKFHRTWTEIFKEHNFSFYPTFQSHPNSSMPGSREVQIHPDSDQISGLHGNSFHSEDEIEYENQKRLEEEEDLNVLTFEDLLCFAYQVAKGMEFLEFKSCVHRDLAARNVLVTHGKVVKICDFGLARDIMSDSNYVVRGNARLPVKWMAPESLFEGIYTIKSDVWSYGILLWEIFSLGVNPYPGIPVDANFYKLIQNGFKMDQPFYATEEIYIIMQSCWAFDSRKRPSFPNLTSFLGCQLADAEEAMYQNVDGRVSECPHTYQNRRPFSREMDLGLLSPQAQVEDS

[6] = target: Fibroblast growth factor receptor 2 (Homo sapiens) (UniProt P21802); experiment: Inhibition of human recombinant FGFR2 at 15 nM in presence of ATP by radiometric assay relative to control
Sequence of Fibroblast growth factor receptor 2 (Homo sapiens) (P21802 22-821 limits assumed): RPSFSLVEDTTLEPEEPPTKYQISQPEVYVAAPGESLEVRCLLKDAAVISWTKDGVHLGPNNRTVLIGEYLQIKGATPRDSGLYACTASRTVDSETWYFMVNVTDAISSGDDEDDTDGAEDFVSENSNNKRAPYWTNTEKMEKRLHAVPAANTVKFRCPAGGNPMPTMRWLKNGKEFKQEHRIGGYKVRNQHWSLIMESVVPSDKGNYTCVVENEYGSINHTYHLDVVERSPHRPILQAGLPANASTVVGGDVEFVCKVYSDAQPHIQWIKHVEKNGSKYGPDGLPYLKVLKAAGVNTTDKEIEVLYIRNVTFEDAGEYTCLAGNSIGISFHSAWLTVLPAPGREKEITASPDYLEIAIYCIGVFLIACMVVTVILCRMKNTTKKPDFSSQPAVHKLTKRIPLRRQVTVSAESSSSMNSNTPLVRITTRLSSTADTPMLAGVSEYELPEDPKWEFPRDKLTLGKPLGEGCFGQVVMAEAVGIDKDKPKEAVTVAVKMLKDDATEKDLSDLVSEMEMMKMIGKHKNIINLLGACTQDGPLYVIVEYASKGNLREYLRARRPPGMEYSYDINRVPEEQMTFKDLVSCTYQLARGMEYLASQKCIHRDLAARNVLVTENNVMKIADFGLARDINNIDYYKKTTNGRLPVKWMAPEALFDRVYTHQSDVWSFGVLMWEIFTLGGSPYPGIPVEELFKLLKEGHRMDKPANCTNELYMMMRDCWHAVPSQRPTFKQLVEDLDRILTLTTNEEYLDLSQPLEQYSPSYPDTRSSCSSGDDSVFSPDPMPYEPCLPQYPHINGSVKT

[7] = target: Cyclin-dependent kinase 3 (Homo sapiens) (UniProt Q00526); experiment: Inhibition of human recombinant CDK3 at 15 nM related to control ULK1
Sequence of Cyclin-dependent kinase 3 (Homo sapiens) (Q00526 whole entry, looked up): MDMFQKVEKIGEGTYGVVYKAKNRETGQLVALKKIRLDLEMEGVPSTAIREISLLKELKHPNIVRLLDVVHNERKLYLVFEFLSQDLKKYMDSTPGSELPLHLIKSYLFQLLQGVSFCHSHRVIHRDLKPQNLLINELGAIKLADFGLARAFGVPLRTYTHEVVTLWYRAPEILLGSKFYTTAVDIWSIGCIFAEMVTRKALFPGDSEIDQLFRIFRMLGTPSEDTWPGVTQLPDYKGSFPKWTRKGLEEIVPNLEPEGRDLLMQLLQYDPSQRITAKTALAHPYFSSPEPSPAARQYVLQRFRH

[8] = target: Bone morphogenetic protein receptor type-1B (Homo sapiens) (UniProt O00238); experiment: Inhibition of human recombinant BMPR1B at 15 nM in presence of ATP by radiometric assay relative to control
Sequence of Bone morphogenetic protein receptor type-1B (Homo sapiens) (O00238 whole entry): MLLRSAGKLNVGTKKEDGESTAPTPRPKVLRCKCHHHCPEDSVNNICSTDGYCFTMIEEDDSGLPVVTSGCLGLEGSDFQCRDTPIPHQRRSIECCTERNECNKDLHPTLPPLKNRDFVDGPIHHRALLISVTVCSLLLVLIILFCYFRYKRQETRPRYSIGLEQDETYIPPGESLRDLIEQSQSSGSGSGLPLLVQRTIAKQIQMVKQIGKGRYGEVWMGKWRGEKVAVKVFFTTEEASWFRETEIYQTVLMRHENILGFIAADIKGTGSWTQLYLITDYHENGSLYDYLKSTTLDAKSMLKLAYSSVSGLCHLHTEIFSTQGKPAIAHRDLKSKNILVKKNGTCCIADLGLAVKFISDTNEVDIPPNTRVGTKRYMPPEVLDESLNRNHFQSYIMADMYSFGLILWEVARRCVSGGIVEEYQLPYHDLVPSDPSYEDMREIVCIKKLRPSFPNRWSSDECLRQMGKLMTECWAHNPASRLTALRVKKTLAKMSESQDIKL
Outline: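 Part of a radiometric in vitro activity panel of 327 recombinant human kinases. Each kinase was tested in duplicate at one inhibitor concentration. Activity remaining was expressed as a percentage of the vehicle control, and percent inhibition was taken as 100 minus that value.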

Q: What does the source list for `O=C(N[C@@H](C1CC1)C(F)(F)F)c1cc(-c2cnn3cc(-c4ccc(F)cc4)cnc23)cs1`?
A: fold change (FC) [1]: 0.07; inhibition [2]: 5%; inhibition [3]: 0%; fold change (FC) [4]: 0.07; fold change (FC) [5]: 0.26

Q: With `CC(C)[C@H](NC(=O)c1cc(-c2cnn3cc(-c4ccc(OCCN5CCCCC5)cc4)cnc23)cs1)C(F)(F)F` as the molecule, how does the inhibition [6] read?
A: 0%

Q: What about the fold change (FC) [7] of the same molecule?
A: 0.06

Q: What about the inhibition [8] of the same molecule?
A: 24%
